Laboratory results taken from ChEMBL document CHEMBL1773012, “Synthesis, spectral, crystal structure and in vitro antimicrobial evaluation of imidazole/benzotriazole substituted piperidin-4-one derivatives” (2011).
Values after ≈ are worked out from the molar mass of the structure shown. Active and inactive are the calls of the source. The rule behind the calls is not given here.

Legend:
[1] = tested on: Bacillus subtilis; assay: Antimicrobial activity against Bacillus subtilis ATCC 530 after 24 hrs by two fold serial dilution method; format: functional
Summary of the method: (§1)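 Nutrient broth two-fold serial dilution. Inoculum was seeded NB prepared from 24 h nutrient-agar cultures grown at 37 ± 1 °C and adjusted with sterile saline to 1×10⁴–10⁵ CFU. Compounds and reference drugs were tested at 200, 100, 50, 25, 12.5 and 6.25. Tubes were incubated in a BOD incubator, and MIC was read visually after 24 h.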

[2] = tested on: Escherichia coli; assay: Antimicrobial activity against Escherichia coli ATCC 26032 after 24 hrs by two fold serial dilution method; format: functional; details: ATCC 26032, 24 h; summary of the method: as §1
[3] = tested on: Aspergillus flavus; assay: Antimicrobial activity against Aspergillus flavus ATCC 525 after 72 to 96 hrs by two fold serial dilution method; format: functional
Summary of the method: (§2)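 Two-fold serial dilution in Sabouraud dextrose broth. Spores from 24 h to 7-day-old Sabouraud agar slant cultures were suspended in SDB. Compounds and reference drugs were tested at 200, 100, 50, 25, 12.5 and 6.25. Tubes were incubated in a BOD incubator, and MIC was recorded visually after 72–96 h.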

[4] = tested on: Candida albicans; assay: Antimicrobial activity against Candida albicans ATCC 3430 by two fold serial dilution method; format: functional
Summary of the method: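 Sabouraud dextrose broth two-fold serial dilution. Cells or spores from 24 h to 7-day-old Sabouraud agar slant cultures were suspended in SDB. Test and reference agents were tested at 200, 100, 50, 25, 12.5 and 6.25. Tubes were incubated in a BOD incubator, with MIC read by visual observation.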

[5] = tested on: Klebsiella pneumoniae; assay: Antimicrobial activity against Klebsiella pneumoniae ATCC 16425 after 24 hrs by two fold serial dilution method; format: functional; summary of the method: as §1
[6] = tested on: Salmonella typhi; assay: Antimicrobial activity against Salmonella typhi ATCC 25021 after 24 hrs by two fold serial dilution method; format: functional, Salmonella enterica subsp. enterica serovar Typhi; details: Salmonella enterica, ATCC 25021, 24 h
Summary of the method: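 Two-fold serial dilution in nutrient broth. Seeded broth was made from 24 h bacterial cultures on nutrient agar grown at 37 ± 1 °C, and the suspension was adjusted with sterile saline to 1×10⁴–10⁵ CFU. Compounds and reference drugs were tested at 200, 100, 50, 25, 12.5 and 6.25. Tubes were incubated in a BOD incubator, and the MIC was read visually after 24 h.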

[7] = tested on: Rhizopus; assay: Antimicrobial activity against Rhizopus sp. ATCC 2842 after 72 to 96 hrs by two fold serial dilution method; format: functional; summary of the method: as §2
[8] = tested on: Cryptococcus neoformans; assay: Antimicrobial activity against Cryptococcus neoformans ATCC 3235 after 72 to 96 hrs by two fold serial dilution method; format: functional; summary of the method: as §2
[9] = tested on: Staphylococcus aureus; assay: Antimicrobial activity against Staphylococcus aureus ATCC 25930 after 24 hrs by two fold serial dilution method; format: functional; summary of the method: as §1
[10] = tested on: Aspergillus niger; assay: Antimicrobial activity against Aspergillus niger ATCC 635 after 72 to 96 hrs by two fold serial dilution method; format: functional; summary of the method: as §2

SMILES	MIC ([1]; ATCC 530, 24 h) [µg/mL]	MIC [2] [µg/mL]	MIC [3]	MIC [4]	MIC ([5]; ATCC 16425, 24 h) [µg/mL]	MIC [6] [µg/mL]	MIC [7] [µg/mL]	MIC [8] [µg/mL]	MIC [9]	MIC [10]	MIC ([9]; ATCC 25930, 24 h) [µg/mL]	MIC [5]	MIC [1]
CC1C(=O)C(C)C(c2ccccc2)N(C(=O)Cn2ccnc2)C1c1ccccc1 (centres undefined)	100 (≈ 258 µM)	6.25 (≈ 16.1 µM)	100 µg/mL (≈ 258 µM)	inactive	100 (≈ 258 µM)	100 (≈ 258 µM)	200 (≈ 516 µM)	100 (≈ 258 µM)	inactive	100 µg/mL (≈ 258 µM)			
COc1ccc(C2C(C)C(=O)C(C)C(c3ccc(OC)cc3)N2C(=O)Cn2ccnc2)cc1 (centres undefined)	50 (≈ 112 µM)	25 (≈ 55.9 µM)	100 µg/mL (≈ 223 µM)	6.25 µg/mL (≈ 14 µM)	200 (≈ 447 µM)	100 (≈ 223 µM)	100 (≈ 223 µM)	50 (≈ 112 µM)		inactive	100 (≈ 223 µM)		
CC1C(=O)C(C)C(c2cccc(F)c2)N(C(=O)Cn2nnc3ccccc32)C1c1cccc(F)c1 (centres undefined)	25 (≈ 52.7 µM)	50 (≈ 105 µM)	200 µg/mL (≈ 421 µM)	inactive	25 (≈ 52.7 µM)		100 (≈ 211 µM)	100 (≈ 211 µM)		200 µg/mL (≈ 421 µM)	50 (≈ 105 µM)		
CC(C)C1C(=O)CC(c2ccccc2)N(C(=O)Cn2ccnc2)C1c1ccccc1 (centres undefined)	12.5 (≈ 31.1 µM)	100 (≈ 249 µM)	100 µg/mL (≈ 249 µM)	100 µg/mL (≈ 249 µM)		25 (≈ 62.3 µM)	50 (≈ 125 µM)	25 (≈ 62.3 µM)		12.5 µg/mL (≈ 31.1 µM)	100 (≈ 249 µM)	inactive	
CCC1C(=O)CC(c2ccccc2)N(C(=O)Cn2ccnc2)C1c1ccccc1 (centres undefined)		50 (≈ 129 µM)	200 µg/mL (≈ 516 µM)	200 µg/mL (≈ 516 µM)	100 (≈ 258 µM)	200 (≈ 516 µM)	100 (≈ 258 µM)	50 (≈ 129 µM)		inactive	200 (≈ 516 µM)		inactive
C[C@@H]1[C@H](O)[C@@H](C)/C=C/C=C/C=C/C=C/C=C/C=C/C=C/[C@H](O[C@@H]2O[C@H](C)[C@@H](O)[C@H](N)[C@@H]2O)C[C@@H]2O[C@](O)(C[C@@H](O)C[C@@H](O)[C@H](O)CC[C@@H](O)C[C@@H](O)CC(=O)O[C@H]1C)C[C@H](O)[C@H]2C(=O)O [AMPHOTERICIN B]			50 µg/mL (≈ 54.1 µM)	25 µg/mL (≈ 27.1 µM)			25 (≈ 27.1 µM)	25 (≈ 27.1 µM)		50 µg/mL (≈ 54.1 µM)			
CC1C(=O)C(C)C(c2cccc(F)c2)N(C(=O)Cn2ccnc2)C1c1cccc(F)c1 (centres undefined)		200 (≈ 472 µM)	inactive	50 µg/mL (≈ 118 µM)	200 (≈ 472 µM)	50 (≈ 118 µM)	25 (≈ 59 µM)	6.25 (≈ 14.8 µM)		100 µg/mL (≈ 236 µM)	50 (≈ 118 µM)		inactive
CC1C(=O)CC(c2ccccc2)N(C(=O)Cn2ccnc2)C1c1ccccc1 (centres undefined)	25 (≈ 66.9 µM)	100 (≈ 268 µM)	100 µg/mL (≈ 268 µM)	100 µg/mL (≈ 268 µM)	50 (≈ 134 µM)	200 (≈ 536 µM)	100 (≈ 268 µM)	100 (≈ 268 µM)		200 µg/mL (≈ 536 µM)	100 (≈ 268 µM)		
CN[C@@H]1[C@H](O[C@H]2[C@H](O[C@H]3[C@H](O)[C@@H](O)[C@H](N=C(N)N)[C@@H](O)[C@@H]3N=C(N)N)O[C@@H](C)[C@]2(O)C=O)O[C@@H](CO)[C@H](O)[C@H]1O [STREPTOMYCIN]	12.5 (≈ 21.5 µM)	12.5 (≈ 21.5 µM)			25 (≈ 43 µM)	50 (≈ 86 µM)					50 (≈ 86 µM)		
